Measurements: ChEMBL document CHEMBL4602675, “The Marine Natural Product Manzamine A Inhibits Cervical Cancer by Targeting the SIX1 Protein” (J Nat Prod, 2020)
Active and inactive are the calls of the source. The calls are words filed in the database; no cut-off is given here.

How the values were obtained:
HeLa [1] = experiment: Induction of apoptosis in human HeLa cells assessed as apoptotic cells at 4 uM after 48 hrs by Annexin V-FITC/PI double staining based flow cytometric analysis (reference value: 19.3%); assay type: functional
C-33-A [2] = experiment: Cell cycle arrest in human C33A cells assessed as increase in p53 protein expression at 2 to 4 uM after 48 hr by Western lot analysis; assay type: functional, cell-based
Method in brief: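 Western blot. 1 × 10^6 cells were seeded per 100 mm dish and exposed the next day to 2 or 4 μM for 48 h. Cells were trypsinized and lysed in RIPA buffer with protease inhibitors. Equal protein was run on SDS-PAGE and transferred to PVDF, which was blocked in 5% milk/TBST. Anti-p53 and anti-p21 (also GAPDH) were used at 1:500 and HRP secondary at 1:2000; chemiluminescent detection.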

SiHa [3] = experiment: Induction of apoptosis in human SiHa cells assessed as viable cells at 4 uM after 48 hrs by Annexin V-FITC/PI double staining based flow cytometric analysis (reference value: 93.7%); assay type: functional; settings: read-out: Activity
C-33-A [4] = experiment: Cell cycle arrest in human C33A cells assessed as accumulation at G2/M phase at 4 uM after 24 hrs by propidium iodide staining based flow cytometric analysis (reference value: 26.2%); assay type: functional
Method in brief: (§1)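 Cells in DMEM/10% FBS at 37 °C, 5% CO2 were given 4 μM for 24, 48 or 72 h, with DMSO as control. After trypsinization they were fixed in chilled 70% ethanol on ice for 30 min, treated with RNase A (1 mg/mL) for 30 min at room temperature, and stained with PI (20 μg/mL). At least 10 000 events were read by flow cytometry to give sub-G1, G0/G1, S and G2/M fractions; mean ± SEM.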

[5] = target: T1, Protein E7 (Human papillomavirus 16) (UniProt P03129); experiment: Inhibition of Human papillomavirus type16 derived E7 in human CaSki cells assessed as decrease in cyclin-D1 protein expression at 2 to 4 uM after 48 hrs by Western blot analysis; assay type: cell-based; settings: Ca-Ski
T1 sequence (whole entry): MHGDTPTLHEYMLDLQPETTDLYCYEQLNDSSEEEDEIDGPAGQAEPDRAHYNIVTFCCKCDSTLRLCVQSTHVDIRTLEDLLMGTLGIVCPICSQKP
Method in brief: (§2)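 Cells were seeded at 1 × 10^6 per 100 mm dish and treated next day with 2 or 4 μM for 48 h. They were trypsinised, PBS-washed and lysed in RIPA with protease inhibitors. Equal protein was run on SDS-PAGE and transferred to PVDF. Primary antibodies were used at 1:500, with BSA 3% for blocking and antibodies for CK2α, Rb and pRb, otherwise 5% milk in TBST. HRP secondary at 1:2000, chemiluminescence detection.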

[6] = target: Casein kinase II subunit alpha (Homo sapiens) (UniProt P68400); experiment: Potency index, ratio for inhibition activity of apigenin to test compound for inhibition of CK2alpha in human HeLa cells after 48 hrs by Western blot analysis; assay type: cell-based
Method in brief: (§3)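 Cells plated at 1 × 10^6 per 100 mm dish and treated next day for 48 h with test compound (2 or 4 μM) or apigenin (10, 20 or 40 μM). RIPA lysates with protease inhibitors; equal protein loaded for SDS-PAGE, then PVDF transfer. Blocked in 5% milk/TBST (3% BSA for CK2α); anti-SIX1 or anti-CK2α 1:500, HRP secondary 1:2000; chemiluminescent detection.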

[7] = target: Casein kinase II subunit alpha (Homo sapiens) (UniProt P68400); experiment: Potency index, ratio for inhibition activity of apigenin to test compound for inhibition of CK2alpha in human C33A cells after 48 hrs by Western blot analysis; assay type: cell-based; settings: C-33-A; method in brief: as §3
[8] = target: Casein kinase II subunit alpha (Homo sapiens) (UniProt P68400); experiment: Potency index, ratio for inhibition activity of apigenin to test compound for inhibition of CK2alpha in human SiHa cells after 48 hrs by Western blot analysis; assay type: cell-based; method in brief: as §3
C-33-A [9] = experiment: Antiproliferative activity against human C33A cells assessed as reduction in cell viability after 48 hrs by CellTiter-Glo assay; assay type: functional, cell-based
Method in brief: (§4)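 ATP-based luminescent viability readout. Cells were grown in DMEM with 10% FBS, 2 mM L-glutamine and penicillin-streptomycin at 37 °C, 5% CO2. 2 × 10^4 cells/well were seeded, then exposed the next day to 0–40 μM for 24, 48 or 72 h. % viability = 100 × treated/control. IC50 was fitted from a sigmoid dose-response curve. Run at least three times in quadruplicate; mean ± SEM.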

[10] = target: T1, Protein E7 (Human papillomavirus 16); experiment: Inhibition of Human papillomavirus type16 derived E7 in human SiHa cells assessed as decrease in phosphorylation of Rb at 2 to 4 uM after 48 hrs by Western blot analysis; assay type: cell-based; method in brief: as §2
C-33-A [11] = experiment: Induction of apoptosis in human C33A cells assessed as necrotic cells at 4 uM after 24 hrs by Annexin V-FITC/PI double staining based flow cytometric analysis; assay type: functional
[12] = target: Casein kinase II subunit alpha (Homo sapiens) (UniProt P68400); experiment: Potency index, ratio for inhibition activity of apigenin to test compound for inhibition of CK2alpha in human CaSki cells after 48 hrs by Western blot analysis; assay type: cell-based; settings: Ca-Ski; method in brief: as §3
Ca-Ski [13] = experiment: Antiproliferative activity against human CaSki cells assessed as reduction in cell viability after 24 hrs by CellTiter-Glo assay; assay type: functional, cell-based; method in brief: as §4
SiHa [14] = experiment: Cell cycle arrest in human SiHa cells assessed as accumulation at G0/G1 phase at 4 uM after 48 hrs by propidium iodide staining based flow cytometric analysis (reference value: 72.7%); assay type: functional; method in brief: as §1
SiHa [15] = experiment: Effect on total-Rb in human SiHa cells assessed decrease in Rb protein level at 2 to 4 uM after 48 hrs by Western blot analysis; assay type: ADME, cell-based; method in brief: as §2
[16] = target: T2, Homeobox protein SIX1 (Homo sapiens) (UniProt Q15475); experiment: Potency index, ratio for inhibition activity of apigenin to test compound for inhibition of SIX1 in human SiHa cells after 48 hrs by Western blot analysis; assay type: cell-based; method in brief: as §3
T2 sequence (whole entry): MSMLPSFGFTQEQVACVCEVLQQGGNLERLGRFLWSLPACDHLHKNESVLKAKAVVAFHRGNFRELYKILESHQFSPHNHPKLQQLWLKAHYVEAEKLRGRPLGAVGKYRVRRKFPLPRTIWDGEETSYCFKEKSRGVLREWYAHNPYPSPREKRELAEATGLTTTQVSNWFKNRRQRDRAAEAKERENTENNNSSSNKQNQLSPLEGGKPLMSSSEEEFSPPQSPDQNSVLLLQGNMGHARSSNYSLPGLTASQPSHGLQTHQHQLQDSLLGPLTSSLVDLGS

C-33-A [17] = experiment: Inhibition of colony formation in human C33A cells at 2 to 4 uM afer 1 week by crystal violet staining based assay; assay type: functional, cell-based
Method in brief: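 Cells were grown in DMEM with 10% FBS, seeded at 1 × 10^3 cells/ml in six-well plates, incubated overnight, then exposed to 2 or 4 μM at 37 °C under 5% CO2 for one week. Colonies were fixed with 4% paraformaldehyde, stained with 0.5% crystal violet and photographed.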

Ca-Ski [18] = experiment: Cell cycle arrest in human CaSki cells assessed as accumulation at G0/G1 phase at 4 uM after 72 hrs by propidium iodide staining based flow cytometric analysis (reference value: 77.6%); assay type: functional
[19] = target: Casein kinase II subunit alpha (Homo sapiens) (UniProt P68400); experiment: Inhibition of CK2alpha in human C33A cells at 2 to 4 uM after 48 hrs by Western blot analysis; assay type: cell-based; settings: C-33-A; method in brief: as §2
HeLa [20] = experiment: Cell cycle arrest in human HeLa cells assessed as accumulation at G2/M phase at 4 uM after 48 hrs by propidium iodide staining based flow cytometric analysis (reference value: 16.2%); assay type: functional
HeLa [21] = experiment: Cell cycle arrest in human HeLa cells assessed as accumulation at G0/G1 phase at 4 uM after 72 hrs by propidium iodide staining based flow cytometric analysis (reference value: 76.4%); assay type: functional; method in brief: as §1

Chain of Casein kinase II subunit alpha (Homo sapiens) (P68400 whole entry, looked up): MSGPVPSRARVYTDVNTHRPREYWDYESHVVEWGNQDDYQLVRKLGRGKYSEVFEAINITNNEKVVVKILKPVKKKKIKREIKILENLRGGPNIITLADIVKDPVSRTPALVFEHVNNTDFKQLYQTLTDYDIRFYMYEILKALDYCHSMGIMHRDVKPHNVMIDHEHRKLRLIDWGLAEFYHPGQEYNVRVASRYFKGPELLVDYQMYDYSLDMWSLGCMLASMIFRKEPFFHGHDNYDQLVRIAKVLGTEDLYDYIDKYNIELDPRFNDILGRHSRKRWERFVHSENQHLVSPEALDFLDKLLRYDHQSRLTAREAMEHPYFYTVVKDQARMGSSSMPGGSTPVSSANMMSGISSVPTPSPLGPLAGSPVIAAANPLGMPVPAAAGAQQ

For O[C@]12C=C(c3nccc4c3[nH]c3ccccc34)[C@@H]3CCN(CCCC/C=C\CC1)C[C@@]31C[C@@H]3/C=C\CCCCN3[C@H]12 [MANZAMINE A], the Activity (HeLa [1]) was 75.9%, the Activity (C-33-A [2]) was “inactive” and the viability at 4 µM (SiHa [3]) was 66.4%. For the same compound, the Activity (C-33-A [4]) was 24.6%, the inhibition [5] was “Active” and the Ratio [6] was 10. For the same compound, the Ratio [7] was 10, the Ratio [8] was 10 and the IC50 (C-33-A [9]) was 2.1 µM. For the same compound, the inhibition [10] was “Active”, the Activity (C-33-A [11]) was 6.3% and the Ratio [12] was 10. For the same compound, the IC50 (Ca-Ski [13]) was 33.6 µM, the Activity (SiHa [14]) was 86.4% and the Activity (SiHa [15]) was “Toxic”. The Ratio [16] was 10, the inhibition (C-33-A [17]) was “Active” and the Activity (Ca-Ski [18]) was 81.7%. For the same compound, the inhibition [19] was “Active”, the Activity (HeLa [20]) was 20.8% and the Activity (HeLa [21]) was 49.1%.
